Source: ChEMBL document CHEMBL5674889, “Enhanced JunD/RSK3 signalling due to loss of BRD4/FOXD3/miR-548d-3p axis determines BET inhibition resistance” (2020)
Calls of active or inactive are those of the source. The calls are words filed in the database; no cut-off is given here.

What was measured:
BT-549 [1] = assay: Antiproliferative activity in human RPS6KA2-knockdown BT-549 cells assessed as cell growth at 1 uM by CCK-8 assay; format: functional, cell-based
BT-549 [2] = assay: Effect on human BRD4-knockdown BT-549 assessed as decreased luciferase activity at 1 uM for 6 hrs by Luciferase reporter assay; format: functional, cell-based
MDA-MB-231 [3] = assay: Cytotoxicity in human RSK3-overexpressing MDA-MB-231 cells assessed as cell viability at 1 uM for 48 hrs by CellTiter-Glo luminescent cell viability assay; format: functional, cell-based
Procedure, shortened: (§1)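 CellTiter-Glo viability: stable overexpressing or shRNA clones (puromycin 1.0 μg/ml selection) seeded 3000 cells/well, adhered overnight, then exposed to 1 μM for 48 h. Luminescence is background-subtracted and normalised to DMSO-treated control. Triplicates, mean ± SD, one-way ANOVA. MDA-MB-231 cells are kept in DMEM and BT549 in RPMI-1640, each with 10% FBS.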

MDA-MB-231 [4] = assay: Antiproliferative activity in human RPS6KA2-knockdown MDA-MB-231 cells assessed as inhibited cell growth at 1 uM for 48 hrs by CCK-8 assay; format: functional, cell-based
MDA-MB-231 [5] = assay: Effect of human RSK3-overexpressing MDA-MB-231 cells assessed as suppression of tumour sphere formation at 1 uM by Tumour sphere assay; format: functional, cell-based
MDA-MB-231 [6] = assay: Induction of apoptosis in human MDA-MB-231 cells expressing vector control assessed as necrotic cells at 1 uM by Annexin V-FITC flow cytometric analysis (reference value: 1.67%); format: functional
Procedure, shortened: (§2)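 Stable clones (vector, RSK3-overexpressing or RPS6KA2-knockdown) treated ± JQ1 1 μM. Cells washed twice in PBS, resuspended at 1 × 10^6 cells/ml in binding buffer, stained with Annexin V-FITC and propidium iodide for 10 min at room temperature in the dark, then read by flow cytometry. Three independent experiments; one-way ANOVA.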

MDA-MB-231 [7] = assay: Antiproliferative activity in human MDA-MB-231 cells assessed as inhibited cell growth in the presence of osimertinib at 1 uM for 48 hrs by CCK-8 assay; format: functional, cell-based
Procedure, shortened: (§3)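 Cells seeded 3000/well, adhered overnight, treated with JQ1 (1 μM) with or without osimertinib (1 μM) for 48 h; growth by CCK-8 kit, normalized to DMSO-treated control; triplicates, mean ± SD, one-way ANOVA.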

MDA-MB-231 [8] = assay: Effect on human RPS6KA2-knockdown MDA-MB-231 cells assessed as RSK3 protein expression at 1 uM by Western blot analysis; format: functional, cell-based
MDA-MB-231 [9] = assay: Induction of apoptosis in human MDA-MB-231 cells expressing vector control assessed as early apoptotic cells at 1 uM by Annexin V-FITC flow cytometric analysis (reference value: 4.02%); format: functional; procedure, shortened: as §2
MDA-MB-231 [10] = assay: Antiproliferative activity in human RPS6KA2-knockdown MDA-MB-231 cells assessed as cell viability at 1 uM for 48 hrs by CellTiter-Glo luminescent cell viability assay; format: functional, cell-based; procedure, shortened: as §1
BT-549 [11] = assay: Induction of apoptosis in human RPS6KA2-knockdown BT-549 cells at 1 uM by FACS assay; format: functional, cell-based; procedure, shortened: as §2
BT-549 [12] = assay: Antiproliferative activity in human JunD-overexpressing BT-549 cells assessed as cell growth in the presence of osimertinib at 1 uM by CCK-8 assay; format: functional, cell-based
MDA-MB-231 [13] = assay: Antiproliferative activity in human JUND-overexpressing MDA-MB-231 cells assessed as cell viability at 1 uM by CellTiter-Glo luminescent cell viability assay; format: functional, cell-based
Procedure, shortened: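 Stable JUND-knockdown (shRNA, puromycin 1.0 μg/ml selection) or JUND-overexpressing clones and vector controls, seeded 3000 cells/well and adhered overnight, then given DMSO or JQ1 (1 μM) for 48 h. Read-out CellTiter-Glo luminescence normalized to DMSO control; triplicates, mean ± SD, one-way ANOVA.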

BT-549 [14] = assay: Effect on human BT-549 cells assessed as miR-548d-5p expression at 1 uM by real-time PCR analysis; format: functional, cell-based
MDA-MB-231 [15] = assay: Induction of apoptosis in human MDA-MB-231 cells in the presence of osimertinib at 1 uM by flow cytometry analysis; format: functional, cell-based
Procedure, shortened: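 Cells given JQ1 and/or osimertinib, then stained with Annexin V-FITC plus propidium iodide (10 min, room temperature, dark; 1 × 10^6 cells/ml in binding buffer after two PBS washes) and analysed by flow cytometry; one-way ANOVA.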

MDA-MB-231 [16] = assay: Antiproliferative activity in human MDA-MB-231 cells assessed as inhibited cell growth at 1 uM by CCK-8 assay; format: functional, cell-based
MDA-MB-231 [17] = assay: Effect on human MDA-MB-231 cells assessed as JunD protein expression in the presence of miR-548d-3p at 1 uM by Western blot analysis; format: functional, cell-based
BT-549 [18] = assay: Effect on human BRD4-knockdown BT-549 cells assessed as miR-548d-3p expression at 1 uM by real-time PCR analysis; format: functional, cell-based
MDA-MB-231 [19] = assay: Antitumor activity against human MDA-MB-231 cells xenografted in BALB/c nude mouse model assessed as reduction of tumor weight in the presence of osimertinib at 35 mg/kg/day, sc administered every 2 days for 30 days; format: functional, organism-based; conditions: time 30.0 day
Procedure, shortened: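 MDA-MB-231 xenografts used 1 × 10^6 cells injected subcutaneously into female BALB/c nude mice (4–6 weeks). Animals were split into four groups (n = 7) at ~100 mm3: vehicle, osimertinib 10 mg/kg, 35 mg/kg agent, or the combination, each given every 2 days. Volume was measured by calliper as length × width²/2; tumours were weighed at end.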

BT-549 [20] = assay: Induction of apoptosis in human BT-549 cells at 1 uM by FACS assay; format: functional, cell-based; procedure, shortened: as §2
HEK-293T = assay: Effect on human HEK293T cells transfected with BRD4 assessed as decrease in luciferase activity at 1 uM for 6 hrs by Luciferase reporter assay; format: functional, cell-based
MDA-MB-231 [21] = assay: Antiproliferative activity in human MDA-MB-231 cells assessed as cell growth in the presence of miR-548d-3p inhibitor at 1 uM by CCK-8 assay; format: functional, cell-based
Procedure, shortened: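 BLBC cells transfected with miR-548d-3p mimic or inhibitor, with or without JQ1; growth read by CCK-8 assay relative to DMSO-treated control, seeded at 3000/well. Triplicates, mean ± SD, one-way ANOVA.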

BT-549 [22] = assay: Antiproliferative activity in human BT-549 cells assessed as cell growth inhibition for 48 hrs in the presence of […] at 1 uM by CCK-8 assay; format: functional, cell-based
MDA-MB-231 [23] = assay: Induction of apoptosis in human MDA-MB-231 cells expressing vector control assessed as viable cells at 1 uM by Annexin V-FITC flow cytometric analysis (reference value: 91.91%); format: functional; conditions: read-out: Activity; procedure, shortened: as §2
MDA-MB-231 [24] = assay: Antiproliferative activity in human MDA-MB-231 cells assessed as cell growth for 48 hrs in the presence of osimertinib at 1 uM by CCK-8 assay; format: functional, cell-based; procedure, shortened: as §3
BT-549 [25] = assay: Antiproliferative activity in human RPS6KA2-knockdown BT-549 cells assessed as cell viability at 1 uM for 48 hrs by CellTiter-Glo luminescent cell viability assay; format: functional, cell-based; procedure, shortened: as §1
MDA-MB-231 [26] = assay: Effect on JUND dependent RPS6KA2 transcription in human JUND-knockdown MDA-MB-231 cells assessed reduction in transcription level at 1 uM by EMSA analysis; format: functional, cell-based

Cc1sc2c(c1C)C(c1ccc(Cl)cc1)=N[C@@H](CC(=O)OC(C)(C)C)c1nnc(C)n1-2
Activity (BT-549 [1]): Active | Activity (BT-549 [2]): Active | Activity (MDA-MB-231 [3]): Active | Activity (MDA-MB-231 [4]): Active | Activity (MDA-MB-231 [5]): Active | Activity (MDA-MB-231 [6]): 1.54% | Activity (MDA-MB-231 [7]): Active | Activity (MDA-MB-231 [8]): Active | Activity (MDA-MB-231 [9]): 16.3% | Activity (MDA-MB-231 [10]): Active | Activity (BT-549 [11]): Active | Activity (BT-549 [12]): Active | Activity (MDA-MB-231 [13]): Active | Activity (BT-549 [14]): Active | Activity (MDA-MB-231 [15]): Active | Activity (MDA-MB-231 [16]): Active | Activity (MDA-MB-231 [17]): Active | Activity (BT-549 [18]): Active | Activity (MDA-MB-231 [19]): Active | Activity (BT-549 [20]): Active | Activity (HEK-293T): Active | Activity (MDA-MB-231 [21]): Active | Activity (BT-549 [22]): Active | viability at 1 µM (MDA-MB-231 [23]): 76.7% | Activity (MDA-MB-231 [24]): Active | Activity (BT-549 [25]): Active | Activity (MDA-MB-231 [26]): Active
